Reference: article PMC5934316 (Oncogene, 2018)
pIC50: −log10 of the molar value. Like-named read-outs stand apart in the source and are kept apart here.

Assays:
[1] = tested on: STAT3-dependent luciferase reporter; assay: STAT3-dependent luciferase reporter assay; type: cell-based, human; settings: for STAT3-dependent luciferase expression: MDA-MB-231 cells, Figure 1B
Procedure, shortened: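 MDA-MB-231 cells stably carrying a STAT3-dependent luciferase reporter were treated with DMSO or test compound. Dose-response used graded concentrations; the time course used 2 μM for varying times. Luciferase activity was then measured with a commercial kit. Experiments were run at least three times.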

MDA-MB-231 [2] = assay: Annexin V-FITC/PI apoptosis assay; type: cell-based, human
Procedure, shortened: (§1)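 Cells grown in DMEM with 10% FBS at 37 °C, 5% CO2. Seeded at 3×10^5 cells/well in 6-well plates and exposed to test compound for 24 h. Stained with annexin V-FITC and propidium iodide and analysed by flow cytometry. Annexin V+/PI− plus double-positive cells were counted as apoptotic. Experiments were run at least three times.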

MDA-MB-468 = assay: MTT survival assay; type: cell-based; settings: Homo sapiens, read-out: IC50, survival
Procedure, shortened: (§2)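 Breast cancer lines were cultured in DMEM + 10% FBS at 37 °C, 5% CO2. Cells were seeded at 3–4×10^3 per well in 96-well plates and treated with graded test-compound concentrations for 48 or 72 h. Viable cells were then measured by MTT. Experiments were run at least three times.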

[3] = tested on: MDA-MB-231 and MCF-7 cells; assay: JC-1 mitochondrial membrane potential assay; type: cell-based, human; settings: JC-1, 24 hours, both cell lines
Procedure, shortened: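 MDA-MB-231 and MCF-7 cells were exposed to graded test-compound concentrations for 24 h. They were then stained with JC-1 (5 μg/mL) for 30 min at 37 °C, washed in PBS and analysed by flow cytometry. Δψm was taken as the ratio of red (aggregate) to green (monomer) fluorescence. Experiments were run at least three times.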

[4] = Body weight in xenograft study; type: in vivo, mice
Procedure, shortened: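 MDA-MB-231 tumour pieces (~1.5 mm) from a donor xenograft were implanted s.c. in the left flank of 4–6-week-old female Balb/c nude mice. At ~100 mm3, mice were randomised (5/group) to vehicle, 10 or 40 mg/kg test compound, or 0.6 mg/kg vincristine. Dosing was IP every 3 days for 18 days, with body weight recorded every 3 days.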

recombinant STAT3 = assay: Pull-down assay with immobilized BMA097, purified recombinant STAT3 proteins; type: binding; settings: silver staining
Procedure, shortened: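 Purified recombinant STAT3 deletion proteins were mixed with test compound immobilised on CNBr-activated Sepharose 4B, after milk blocking in Tris-HCl pH 8.0/KCl/NP-40 binding buffer. Pulled-down material was separated by SDS-PAGE and detected by silver staining or STAT3 Western blot.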

MCF7 [5] = assay: MTT survival assay; type: cell-based; settings: Homo sapiens, read-out: IC50, survival
Procedure, shortened: as §2

MDA-MB-231 [6] = assay: MTT survival assay; type: cell-based; settings: Homo sapiens, read-out: IC50, survival
Procedure, shortened: as §2

STAT3 [7] = biological target: T1, STAT3 (Homo sapiens, UniProt P40763); type: cell-based
Procedure, shortened: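 In MDA-MB-231 cells, constitutive pSTAT3 was assessed after graded doses for 24 h or 2 μM over time, with actin as loading control. For IL-6 induction, serum-starved cells were pretreated, then given IL-6. Localisation after 24 h used methanol/acetone-fixed, Triton-permeabilised cells stained for (p)STAT3 with Alexa555 secondary and DAPI (confocal), or fractionation with histone/actin markers. Dimers were resolved by non-denaturing PAGE and Western blot.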

MDA-MB-231 xenografts = assay: In-vivo efficacy, xenograft tumors; set-up: species or system mice
Procedure, shortened: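 Donor xenograft: 1×10^7 MDA-MB-231 cells injected s.c. into a 5-week-old female Balb/c nude mouse and grown 2 weeks. ~1.5-mm pieces were implanted s.c. in 4–6-week-old female nude mice. At ~100 mm3, five mice per group received vehicle, test compound or vincristine 0.6 mg/kg IP every 3 days for 18 days. Tumour volume was measured blinded every 3 days. IHC covered total/Tyr705-phosphorylated STAT3 and cleaved caspase 3.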

STAT3 [8] = biological target: T1, STAT3; assay: Pull-down assay with immobilized BMA097, MDA-MB-231 cell lysate; type: binding
Procedure, shortened: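 Test compound was coupled to CNBr-activated Sepharose 4B and blocked with 10% milk in binding buffer (20 mM Tris-HCl pH 8.0, 150 mM KCl, 1 mM EDTA, 15% glycerol, 0.5% NP-40, 0.2 mM PMSF, protease inhibitors). Beads were mixed with MDA-MB-231 lysate. For competition, lysate was first incubated 30 min at 37 °C with DMSO, 400 μM free compound or an irrelevant compound. For elution, bound material was incubated 1 h with the same agents. Read-out was SDS-PAGE and STAT3 Western blot.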

[9] = tested on: STAT3 target genes, cyclin D1 and Bcl-xL; assay: Real-time RT-PCR and Western blot of STAT3 target genes in MDA-MB-231 cells; type: cell-based, human; settings: mRNA by real-time RT-PCR and protein by Western blot
Procedure, shortened: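 MDA-MB-231 cells were treated with graded test-compound concentrations. Cyclin D1, Bcl-xL and STAT3 mRNAs were measured by SYBR Green real-time RT-PCR and quantified by 2ΔΔCt against GAPDH (n=3). For protein, cells were treated for 24 h, then analysed by SDS-PAGE/PVDF Western blot with HRP secondaries and ECL on film, using actin as loading control.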

MTT survival assay = type: cell-based; settings: human, MCF10A cells, IC50, cytotoxicity
JAK2 = JAK2 (Homo sapiens, UniProt O60674); assay: Western blot of JAK2 Tyr1007/1008 phosphorylation in MDA-MB-231 cells; type: cell-based
Procedure, shortened: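 MDA-MB-231 cells were treated with test compound, and lysates were analysed by SDS-PAGE/PVDF Western blot. Blots were probed for total and Tyr1007/1008-phosphorylated JAK2, detected with HRP secondaries and ECL on film.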

MCF7 [10] = assay: Annexin V-FITC/PI apoptosis assay; type: cell-based, human
Procedure, shortened: as §1

breast cancer cells = assay: MTT survival assay, summary over breast cancer cells; type: cell-based; settings: Homo sapiens, 72 h, read-out: IC50 for breast cancer cells
Procedure, shortened: as §2

T1 sequence (P40763 whole entry): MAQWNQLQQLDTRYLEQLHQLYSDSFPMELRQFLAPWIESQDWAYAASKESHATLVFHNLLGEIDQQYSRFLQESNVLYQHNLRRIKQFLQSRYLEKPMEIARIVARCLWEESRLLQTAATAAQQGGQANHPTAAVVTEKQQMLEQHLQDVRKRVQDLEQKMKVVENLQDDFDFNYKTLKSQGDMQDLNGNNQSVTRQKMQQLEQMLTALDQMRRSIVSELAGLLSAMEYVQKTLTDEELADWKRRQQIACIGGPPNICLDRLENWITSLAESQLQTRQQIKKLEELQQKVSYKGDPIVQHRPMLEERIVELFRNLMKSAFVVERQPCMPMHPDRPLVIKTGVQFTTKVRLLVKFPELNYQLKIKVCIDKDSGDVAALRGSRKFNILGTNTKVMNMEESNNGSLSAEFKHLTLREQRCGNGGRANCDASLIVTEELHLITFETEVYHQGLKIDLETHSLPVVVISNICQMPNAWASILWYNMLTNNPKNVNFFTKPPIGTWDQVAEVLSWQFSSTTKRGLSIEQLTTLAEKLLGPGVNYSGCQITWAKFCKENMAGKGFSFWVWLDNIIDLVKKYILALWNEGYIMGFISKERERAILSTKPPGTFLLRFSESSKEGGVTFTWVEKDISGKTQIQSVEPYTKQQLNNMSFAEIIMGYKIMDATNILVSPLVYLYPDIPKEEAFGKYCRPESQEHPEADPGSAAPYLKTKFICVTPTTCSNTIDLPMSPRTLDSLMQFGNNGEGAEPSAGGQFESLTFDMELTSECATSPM
Sequence of JAK2 (O60674 whole entry): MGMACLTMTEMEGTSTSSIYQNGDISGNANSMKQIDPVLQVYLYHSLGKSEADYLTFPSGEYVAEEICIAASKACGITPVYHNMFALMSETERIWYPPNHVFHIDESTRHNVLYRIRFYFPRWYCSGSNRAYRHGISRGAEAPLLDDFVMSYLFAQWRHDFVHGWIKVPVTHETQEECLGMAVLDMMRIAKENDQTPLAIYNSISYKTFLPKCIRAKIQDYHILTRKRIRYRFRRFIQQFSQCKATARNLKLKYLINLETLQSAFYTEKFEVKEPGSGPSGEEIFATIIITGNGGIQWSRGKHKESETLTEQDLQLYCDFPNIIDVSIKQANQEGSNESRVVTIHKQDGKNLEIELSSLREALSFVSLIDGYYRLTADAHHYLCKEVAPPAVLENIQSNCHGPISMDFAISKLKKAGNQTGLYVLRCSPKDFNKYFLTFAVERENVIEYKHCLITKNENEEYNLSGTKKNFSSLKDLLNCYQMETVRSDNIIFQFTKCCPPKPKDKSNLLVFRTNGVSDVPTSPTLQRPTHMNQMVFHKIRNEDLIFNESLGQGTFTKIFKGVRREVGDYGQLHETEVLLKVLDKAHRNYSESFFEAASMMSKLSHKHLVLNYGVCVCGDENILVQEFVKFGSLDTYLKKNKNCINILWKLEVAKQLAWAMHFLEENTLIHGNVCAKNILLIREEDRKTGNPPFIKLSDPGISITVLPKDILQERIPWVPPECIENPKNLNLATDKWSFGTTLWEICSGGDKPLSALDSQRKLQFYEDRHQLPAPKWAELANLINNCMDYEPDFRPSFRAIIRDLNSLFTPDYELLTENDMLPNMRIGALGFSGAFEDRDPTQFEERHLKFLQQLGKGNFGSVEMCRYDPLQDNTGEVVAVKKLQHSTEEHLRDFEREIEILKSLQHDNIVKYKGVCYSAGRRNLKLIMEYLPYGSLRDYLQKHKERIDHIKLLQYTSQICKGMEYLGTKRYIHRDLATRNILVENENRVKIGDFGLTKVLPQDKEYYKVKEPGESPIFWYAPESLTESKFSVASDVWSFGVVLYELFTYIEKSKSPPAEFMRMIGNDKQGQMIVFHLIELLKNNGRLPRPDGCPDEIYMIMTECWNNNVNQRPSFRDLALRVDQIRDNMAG

With CCn1cc(C2=C(c3cn(CCC#N)c4ccccc34)C(=O)NC2=O)c2ccccc21 [BMA016, 2-(1-ethyl-1H-indol-3-yl)-3-[1-(2-cyanoethyl)-1H-indol-3-yl]maleimide] the STAT3-dependent luciferase expression [1] was “significantly inhibited”.

With CCn1cc(C2=C(c3cn(CCCC#N)c4ccccc34)C(=O)NC2=O)c2ccccc21 [BMA019, 2-(1-ethyl-1H-indol-3-yl)-3-[1-(3-cyanopropyl)-1H-indol-3-yl]maleimide] the STAT3-dependent luciferase expression [1] was “significantly inhibited”.

For N#CCCCn1cc(C2=C(c3cn(CCCC#N)c4ccccc34)C(=O)NC2=O)c2ccccc21 [BMA097, 2,3-bis[1-(3-cyanopropyl)-1H-indol-3-yl]maleimide], the “total annexin V-positive cells” value (MDA-MB-231 [2]; 2 μM BMA097, 24 hrs) was 51.9%, the “total annexin V-positive cells” value (MDA-MB-231 [2]; 4 μM BMA097, 24 hrs) was 63.8% and the pIC50 (MDA-MB-468; MDA-MB-468, 48 h) was 5.40. The pIC50 (MDA-MB-468; MDA-MB-468, 72 h) was 5.74, the “mitochondrial membrane potential (Δψm)” value [3] was “induced Δψm loss” and the “weight loss and apparent phenotypic changes in the mouse model” value ([4]; 40 mg/kg) was “lack of weight loss”. For the same molecule, the “body weight reduction between the control and treatment groups” value ([4]; 10 and 40 mg/kg IP) was “no significant differences”, the pIC50 ([1]; Homo sapiens, MDA-MB-231, read-out: IC50, inhibition of STAT3-dependent luciferase expression) was ~5.74 and the STAT3-dependent luciferase expression [1] was “significantly inhibited”. For the same molecule, the “t1/2, inhibition of STAT3-dependent luciferase expression” value ([1]; re-synthesized BMA097, time course at 2 μM) was ~ 16 hrs, the “pull-down of recombinant STAT3 lacking the TAD domain (ΔTAD-C)” value (recombinant STAT3) was “successfully pulled down” and the “pull-down of recombinant STAT3 with further deletion of the SH2 domain (ΔSH2-C)” value (recombinant STAT3) was “abolished the binding”. It also gave a pIC50 (MCF7 [5]; MCF7, 48 h) of 5.19, a pIC50 (MCF7 [5]; MCF7, 72 h) of 5.41 and a pIC50 (MDA-MB-231 [6]; MDA-MB-231, 48 h) of 5.44. For the same molecule, the pIC50 (MDA-MB-231 [6]; MDA-MB-231, 72 h) was 6.05, the “level of total STAT3” value (STAT3 [7]) was “little effect” and the “phosphorylation of Ser727 of STAT3” value (STAT3 [7]) was “did not affect”. For the same molecule, the “phosphorylation of Tyr705 of STAT3” value (STAT3 [7]; constitutive, dose- and time-dependent) was “inhibits”, the “nucleus-localized STAT3” value (STAT3 [7]; immunofluorescence and fractionation, 24 hrs) was “disappeared” and the STAT3 dimerization (STAT3 [7]; non-denaturing PAGE, dose- and time-dependent) was “inhibited”. The “IL-6-induced phosphorylation and activation of STAT3” value (STAT3 [7]; serum-starved MDA-MB-231 cells) was “reduced”, the “growth and final weight of MDA-MB-231 xenograft tumors” value (MDA-MB-231 xenografts; 10 mg/kg IP every 3 days for 18 days) was “significantly reduced” and the “growth and final weight of MDA-MB-231 xenograft tumors” value (MDA-MB-231 xenografts; 40 mg/kg IP every 3 days for 18 days) was “significantly reduced”. For the same molecule, the “caspase 3 cleavage in xenograft tumors” value (MDA-MB-231 xenografts; IHC staining) was “induced”, the “phosphorylated STAT3 in xenograft tumors” value (MDA-MB-231 xenografts; IHC staining, vs vehicle control) was “reduced level” and the “STAT3 pull-down by BMA097-conjugated Sepharose” value (STAT3 [8]; lysate of MDA-MB-231 cells) was “successfully pulled down STAT3”. For the same molecule, the “competition of STAT3 pulldown by excess free BMA097” value (STAT3 [8]; lysate pre-treated with 400 μM BMA097) was “completely inhibited”, the “expression of STAT3 target genes, cyclin D1 and Bcl-xL” value [9] was “inhibited” and the IC50 at 48 h (MTT survival assay; 48 hrs) was 10.6 µM. For the same molecule, the IC50 at 72 h (MTT survival assay; 72 hrs) was 6.5 µM, the “level of total JAK2” value (JAK2) was “no effect” and the JAK2 phosphorylation/activation (JAK2; Tyr1007/1008) was “does not inhibit”. The “total annexin V-positive cells” value (MCF7 [10]; 2 μM BMA097, 24 hrs) was 34.2%, the “total annexin V-positive cells” value (MCF7 [10]; 4 μM BMA097, 24 hrs) was 48.1% and the pIC50 (breast cancer cells) was 5.41 to 6.05.

With N#CCCCCn1cc(C2=C(c3cn(CCCCC#N)c4ccccc34)C(=O)NC2=O)c2ccccc21 [BMA100, 2,3-bis[1-(4-cyanobutyl)-1H-indol-3-yl] maleimide] the STAT3-dependent luciferase expression [1] was “significantly inhibited”.

For CCn1cc(C2=C(c3cn(CCCCC#N)c4ccccc34)C(=O)N(CO)C2=O)c2ccccc21 [BMA088, N-hydroxymethyl-2-(1-ethyl-1H-indol-3-yl)-3-[1-(4-cyanobutyl)-1H-indol-3-yl] maleimide], the STAT3-dependent luciferase expression [1] was “no inhibition”.

In the case of “N-hydroxy-2-(1-ethyl-1H-indol-3-yl)-3-(1-hydroxy-1H-indol-3-yl)maleimide [BMA127]”, the STAT3-dependent luciferase expression [1] was “least inhibition”.
